Source: PubChem
Most compounds without a hit are left out; they make up all but 3.5% or so of the library.
MrgX1 agonist = activates human MrgX1 receptor signaling. Q96LB2. B-score at 10 µM. MrgX1-HEK293 cells, Fluo-4 calcium fluorescence, agonist mode; stronger effect = higher value. 310,000 compounds, 0.44% hits;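 active = calcium response B-score plate-corrected fluorescence ratio at least 3 library SD, with starting fluorescence B-score inside 5 SD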
Target sequence (Q96LB2 whole entry, looked up): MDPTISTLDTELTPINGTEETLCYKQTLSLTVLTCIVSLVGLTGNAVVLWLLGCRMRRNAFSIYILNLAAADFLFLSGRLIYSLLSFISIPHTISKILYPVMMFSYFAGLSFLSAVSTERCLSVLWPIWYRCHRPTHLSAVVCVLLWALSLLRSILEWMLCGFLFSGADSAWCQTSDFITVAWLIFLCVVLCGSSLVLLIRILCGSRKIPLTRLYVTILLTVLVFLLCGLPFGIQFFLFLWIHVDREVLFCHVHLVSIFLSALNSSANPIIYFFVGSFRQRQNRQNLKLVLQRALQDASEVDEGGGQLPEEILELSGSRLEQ
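Test system: HEK293 cells stably expressing human MrgX1 receptor; amount: 15,000 cells per well; doses: compound delivered in addition one of three; times: overnight plating before 1 h dye loading; detection: Fluo-4 NW calcium-flux fluorescence, kinetic read; read-out basis: B-scored fluorescence response ratio; controls: positive and negative controls per plate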
RGS4 block = inhibitors of human RGS4; P49798; B-score at 10 µM; 310,000 compounds, 0.45% hits; AID 463165; HEK293 M3R/RGS4 inducible, Fluo-4 calcium flux; stronger effect = higher value; triggered by carbachol at its EC20;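 active = B-score, a plate-corrected calcium signal, over three deviations above library mean, with baseline fluorescence within five deviations of library mean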;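 also: RGS4 expression induced by doxycycline in cells with stable M3 receptor; B-score is computed from the integrated fluorescence ratio over baseline after carbachol; higher B-score means a larger calcium signal and so more RGS4 inhibition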
Target sequence (P49798 whole entry, looked up): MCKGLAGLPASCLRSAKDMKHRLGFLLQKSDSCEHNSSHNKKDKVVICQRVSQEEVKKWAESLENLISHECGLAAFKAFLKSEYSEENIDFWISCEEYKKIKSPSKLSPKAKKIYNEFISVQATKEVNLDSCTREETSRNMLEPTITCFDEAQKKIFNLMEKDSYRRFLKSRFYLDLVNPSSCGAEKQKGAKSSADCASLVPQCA
MrgX1 antagonist = antagonists of human MrgX1 receptor | B-score at 10 µM | MRGX1-HEK293 calcium flux, Fluo-4, BAM8-22 antagonism; stronger effect = lower value | AID 588676 | 310,000 compounds, 1.3% hits;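 active = calcium-response B-score plate-corrected more than 3 library SD below zero, starting fluorescence within 5 deviations, no agonist response on first addition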;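 also: peak minus trough fluorescence over baseline after final BAM8-22 challenge near maximal dose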
RGS4 act = RGS4 potentiation or activation; HEK293 M3R/inducible RGS4, carbachol calcium flux Fluo4; stronger effect = lower value; B-score at 10 µM; 310,000 compounds, 0.92% hits; AID 463111;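 active = B-score of the integrated calcium signal more than 4 SD below the library mean, with starting fluorescence not abnormally high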;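 also: negative B-score means reduced calcium response which marks RGS4 activation or potentiation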
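Detection: kinetic calcium fluorescence imaging with Fluo4-AM dye, 2 µM / Material: HEK293 cells with stable M3R and inducible RGS4 / Schedule: recording 10 s baseline at 1 Hz, 100 s post-agonist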
MrgX1 allo act = human MrgX1 positive allosteric modulation, primary screen; 310,000 compounds, 0.63% hits; MrgX1-HEK293, Fluo-4 calcium flux, FDSS; stronger effect = higher value; AID 588675; B-score at 10 µM;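 active = plate-corrected calcium response at least 3 library SD above typical, normal starting fluorescence, not activating the receptor alone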;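 also: compound read alongside a low EC10 to EC30 dose of BAM8-22 agonist; peak minus trough fluorescence over baseline measured at the second addition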
RGS4 block valid = RGS4 inhibitor validation | shares compounds with RGS4 block | HEK293 M3R/RGS4, carbachol calcium Fluo-4 fluorescence; carbachol added at its EC20; 0 = buffer wells, 100 = carbachol control | calcium response, % at 10 µM | 1,700 compounds, 65% hits | AID 492999;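 active = duplicate-averaged calcium response above the buffer-only control mean plus 5 SD of those controls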;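 also: integrated fluorescence ratio F max minus min over baseline F0; higher response in RGS4-induced cells means RGS4 inhibition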
RGS4 uninduced = non-induced cell nonspecific activity of RGS4 inhibitors; activity (percent), % at 10 µM; HEK293 M3R non-induced, carbachol calcium Fluo-4; submaximal (EC20) carbachol stimulus; buffer wells 0%, carbachol control wells 100%; shares compounds with RGS4 block; 1,900 compounds, 20% hits; AID 493000; call rule not given here;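 also: RGS4 induction absent so cells express M3R without RGS4; higher means more calcium signal and flags a non-specific hit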
RGS4 inh ctr2 = second counter-screen for RGS4 inhibitors: non-induced cells without carbachol; shares compounds with RGS4 block; calcium response (agonist-mode artifact), % at 10 µM; 1,900 compounds, 22% hits; HEK293 M3R/RGS4 non-induced, Fluo-4 calcium, no carbachol; normalised: buffer wells 0%, carbachol wells 100%;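 active = duplicate-averaged calcium rise in uninduced cells above buffer wells' mean plus 5 SD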
Each line names hits and unclear results; the compound was inactive in the other large screens (follow-up assays come after a bar, where shown).

Cc1cc(-c2ccc(C(C)C)c(S(=O)(=O)N3CCOc4ccccc43)c2)on1	none
C/C(=N\N=C1\NC(=O)C(CC(=O)Nc2ccc(C)c(Cl)c2)S1)C(C)C (configuration not stated)	none | RGS4 uninduced 30% | RGS4 inh ctr2 inactive
CC(Cc1cccs1)NC(=O)Nc1ccc(F)cc1 (configuration not stated)	none
Cc1c(CCOC(=O)CC23CC4CC(CC(C)(C4)C2)C3)sc[n+]1CC(=O)c1ccccc1	none
COc1ccc(-c2c(-c3ccc(OCC(=O)NN)cc3O)n[nH]c2C(F)(F)F)cc1	RGS4 block 12 | RGS4 block valid 28% | RGS4 uninduced 29% | RGS4 inh ctr2 inactive
O=C(NCCCNC(=O)c1cccnc1)c1ccc(Cl)cc1	none
COc1ccc(/C=C2/C(=O)N(c3ccccc3)N=C2C)cc1Br	RGS4 block 23.9, MrgX1 allo act 8.92 | RGS4 block valid inactive | RGS4 uninduced inactive | RGS4 inh ctr2 inactive
CCOc1ccc2nc(NCCNC(=O)C3CC3)c(C)cc2c1	none
CCCN1C(=O)/C(=C/c2nc3ccccc3c(=O)[nH]2)c2ccccc21	RGS4 block 11 | RGS4 block valid 8.5% | RGS4 uninduced inactive | RGS4 inh ctr2 inactive
Cc1cc2cccc(C)c2nc1SCC(=O)N(C)c1nc(-c2ccccc2)cs1	none
COc1ccc(S(=O)(=O)NCC(c2cccnc2)N2CCN(Cc3ccccc3)CC2)cc1C (configuration not stated)	none
O=C(Nc1cccc(F)c1)C1CCCN(S(=O)(=O)c2cnc[nH]2)C1 (configuration not stated)	none
CCOC(=O)c1c(NC(=O)C(=O)N/N=C/c2ccc(O)c(OC)c2)sc2c1CCCCC2	RGS4 block 12.1 | RGS4 block valid 37.0% | RGS4 uninduced 53.5% | RGS4 inh ctr2 18.5%
O=C(COc1ccccc1Br)Nc1ccc2c(c1)OCCCO2	none
Nc1nc(F)nc2c1ncn2[C@@H]1O[C@H](CO)[C@@H](O)[C@H]1O	RGS4 block 11 | RGS4 block valid 52% | RGS4 uninduced 30% | RGS4 inh ctr2 inactive
CS(=O)(=O)c1ccc(C(=O)NCCN2C(=O)S/C(=C\c3cccnc3)C2=O)cc1[N+](=O)[O-]	RGS4 block 5.7 | RGS4 block valid 22% | RGS4 uninduced inactive | RGS4 inh ctr2 inactive
Cc1ccccc1NC(=O)NC1(C(=O)NCc2ccco2)CCCCC1	none
O=C1NN(c2ccc(F)c(Cl)c2)C(=O)/C1=C\c1cccc(OC(=O)c2cccs2)c1	MrgX1 agonist 26.9, RGS4 block 17.5 | RGS4 block valid 58.0% | RGS4 uninduced inactive | RGS4 inh ctr2 14.0%
C=CCn1c(=N)n(CC(=O)c2ccc(OC)cc2)c2ccccc21	none
CCOc1ccc(C2CC(c3cccc(Cl)c3)n3nc(N)nc3N2)cc1 (configuration not stated)	none
O=C(Nc1ccccc1Cl)c1ccc(S(=O)(=O)NCC2CCCO2)cc1 (configuration not stated)	none
O=C(Nc1ccc2c(c1)OCO2)Nc1ccc2c(c1)OCO2	none
O=C(CC(=O)c1ccccc1)Nc1ccccn1	none
CCOc1ccccc1N(C)C(=O)c1nn(-c2ccc(OC)cc2OC)c(=O)c2ccccc12	none
Cc1cc(Br)cc(C=Nc2ccc(N3CCOCC3)cc2)c1O	RGS4 block 5.8 | RGS4 block valid 21% | RGS4 uninduced 40% | RGS4 inh ctr2 168%
COc1ccc(O)c(-c2cc(-c3ccccc3[N+](=O)[O-])[nH]n2)c1	RGS4 block 6.4 | RGS4 block valid 9.5% | RGS4 uninduced inactive | RGS4 inh ctr2 inactive
Cc1cccc2c(SCC(N)=O)nc(-c3ccccc3)nc12	none
CC(C)OP(=O)(OC(C)C)/C(C=O)=N\Nc1ccc([N+](=O)[O-])cc1	RGS4 block 6.6 | RGS4 block valid 13% | RGS4 uninduced inactive | RGS4 inh ctr2 inactive
CCCC(=O)Nc1cccc(NC(=O)c2ccc3c(c2)OCCO3)c1	none | RGS4 uninduced inactive | RGS4 inh ctr2 inactive
Fc1ccccc1C1CC(c2ccco2)=Nc2ccccc2S1 (configuration not stated)	none
O=C(NC(NC(=S)Nc1ccc(Cl)c(Cl)c1)C(Cl)(Cl)Cl)c1ccco1 (configuration not stated)	none
O=C(Nc1ccccc1Cl)C1C2CCC3C(CCC21)C3(Cl)Cl (configuration not stated)	none
O=C1/C(=C/c2cccnc2)CC/C1=C\c1cccnc1	RGS4 block 6.9 | RGS4 block valid 20% | RGS4 uninduced inactive | RGS4 inh ctr2 inactive
COc1ccc(CCNCC(O)Cn2c3ccccc3c3ccccc32)cc1OC (configuration not stated)	RGS4 block 17 | RGS4 block valid 62% | RGS4 uninduced inactive | RGS4 inh ctr2 14%
O=C(/C=C/c1cccc([N+](=O)[O-])c1)c1ccc([N+](=O)[O-])o1	RGS4 block 13 | RGS4 block valid 30% | RGS4 uninduced inactive | RGS4 inh ctr2 inactive
COC(=O)c1c(C(=O)OC)c(-c2ccc(Br)cc2)n2c1CS(=O)C2 (configuration not stated)	none
COc1cccc(/C=N/NC(=O)CSc2ccccc2C)c1OC	none | RGS4 block valid inactive | RGS4 uninduced inactive | RGS4 inh ctr2 inactive
CCCN1C2CCCC1CC(NC(=O)NC1CCCCC1)C2 (configuration not stated)	none
CC(C)NC(=O)C(=O)NCCC1CCCCN1S(=O)(=O)c1cccs1 (configuration not stated)	none
CCOc1ccc(OCc2ccc(C(=O)N3CCCCC3)o2)cc1	none
CCCc1ccc2oc(C(=O)N3CCNC(=O)C3CC(=O)OC)c(C)c2c1 (configuration not stated)	none
CC1CCN(c2c(NCC3CCC(C(=O)NCCCc4ccccc4)CC3)c(=O)c2=O)CC1 (configuration not stated)	RGS4 block 6.4 | RGS4 block valid 6.0% | RGS4 uninduced inactive | RGS4 inh ctr2 inactive
FC(F)(F)c1cccc(CNC2c3ccccc3-c3ccccc32)c1	none
COc1ccccc1/C=C(\NC(=O)c1ccccc1)C(=O)NCc1ccco1	none
O=C(CSc1ccc([N+](=O)[O-])cn1)Nc1ccccc1N1CCOCC1	none
